Screening data: PubChem, Broad Institute
The entries come from a sample that favours hits as a whole.
YB-1 expression – YB-1 expression inhibition; U2OS, qRT-PCR YB-1 vs CDIP delta delta Cp, 16 h; active compounds read high; zero = DMSO, each unit about twofold; delta delta Cp (YB-1 minus CDIP) (concentration not given with the values); 30,000 compounds, 0.37% hits;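 active = delta delta Cp rounded down to an integer at or above 3, about 3 SD of DMSO wells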;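 also: higher means less YB-1 transcript or more CDIP transcript relative to DMSO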
INS-1E ATP HTS – preserves ATP levels in cytokine-treated INS-1E cells | protection from cytokine-induced ATP loss, % at 10 µM | INS-1E cytokine-induced death, ATP luminescence, 48 h; normalised: neutral wells 0, positive control 100 | 20,000 compounds, 0.1% hits;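 active = mean replicate protection from cytokine-induced ATP loss at least 50% and at least 75% of replicates each reaching 50%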
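Test system: INS-1E rat cells | Quantity: 8000 cells per well | Medium: Phenol-red-free RPMI with 5% fetal bovine serum | Reagent: Cytokine cocktail of IFN-γ, TNF-α and IL-1β | Doses: One compound concentration, pin transfer | Timing: 48 h co-treatment, 10 min post-lysis read | Technique: Luminescent ATP assay (CellTiter-Glo)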
T cruzi intra – blocks T. cruzi growth inside host cells | 22,000 compounds, 4.9% hits | intracellular Trypanosoma cruzi in host cells, plate reader | activity score (inhibition), % at 5.01 µM; in the data active = activity score above about 55%;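 also: parasites and compound incubated about four days before reading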
A number is an active result.

`C[C@H]1CN([C@@H](C)CO)C(=O)Cc2cc(N(C)C)ccc2O[C@H]1CN(C)Cc1ccc(C(=O)Nc2ccccc2N)cc1` gave YB-1 expression inactive, INS-1E ATP HTS inactive and T cruzi intra 62.
Screening C[C@H](CO)N1C[C@H](C)[C@H](CN(C)S(=O)(=O)c2cccs2)Oc2ncc(-c3cc4ccccc4o3)cc2C1=O returned YB-1 expression inactive and T cruzi intra 67.
COc1ccc(CN(C)C[C@@H]2Oc3ccc(NC(=O)Nc4ccc(C(F)(F)F)cc4)cc3CC(=O)N([C@@H](C)CO)C[C@@H]2C)cc1 was read as YB-1 expression inactive, INS-1E ATP HTS inactive and T cruzi intra inactive.
`Cc1c(C#N)c(Sc2n[nH]c(=O)n2C2CCCCC2)nc2ccccc12` gave YB-1 expression inactive.
`C[C@H](CO)N1C[C@H](C)[C@H](CN(C)CC2CC2)Oc2c(NS(=O)(=O)c3cn(C)cn3)cccc2C1=O` gave YB-1 expression inactive, INS-1E ATP HTS inactive and T cruzi intra inactive.
Screening C[C@H]1CN([C@@H](C)CO)C(=O)Cc2cc(NC(=O)Nc3cccc4ccccc34)ccc2O[C@H]1CN(C)Cc1ccc(C(F)(F)F)cc1 returned YB-1 expression inactive, INS-1E ATP HTS inactive and T cruzi intra 72.8.
COc1ccc(NC(=O)Nc2ccc3c(c2)CC(=O)N([C@@H](C)CO)C[C@H](C)[C@H](CN(C)Cc2ccc(C(=O)Nc4ccccc4N)cc2)O3)cc1 was read as YB-1 expression inactive, INS-1E ATP HTS inactive and T cruzi intra inactive.
`C[C@@H]1CN([C@@H](C)CO)C(=O)c2cccc(NC(=O)c3ccncc3)c2O[C@@H]1CN(C)CC1CCCCC1` gave YB-1 expression inactive, INS-1E ATP HTS inactive and T cruzi intra inactive.
`C[C@@H]1CN([C@@H](C)CO)C(=O)Cc2cc(NS(=O)(=O)c3ccc(F)cc3)ccc2O[C@@H]1CN(C)Cc1ccc(C(=O)Nc2ccccc2N)cc1` gave YB-1 expression inactive, INS-1E ATP HTS inactive and T cruzi intra inactive.
Screening N#Cc1cccc(CSc2nnc(SCc3cccc(C#N)c3)s2)c1 returned YB-1 expression inactive.
For Cc1ccc(S(=O)(=O)Nc2ccc3c(c2)CC(=O)N([C@H](C)CO)C[C@@H](C)[C@@H](CN(C)Cc2ccc(C(=O)Nc4ccccc4N)cc2)O3)cc1 the results were YB-1 expression inactive, INS-1E ATP HTS inactive and T cruzi intra 59.7.
For C=CCNC(=O)C1(O)c2ccccc2NC(=O)N1c1ccccc1 (stereo unspecified) the results were YB-1 expression inactive.
O=C(Nc1ccc([N+](=O)[O-])cc1O)Nc1ccccc1Br was read as YB-1 expression 3.04.
Screening O=C1c2c(O)cc(O)cc2O[C@@H](c2ccc(O)cc2)[C@H]1[C@@H]1C(=O)c2c(O)cc(O)cc2O[C@H]1c1ccc(O)cc1 returned YB-1 expression inactive.
`CC12CCC(=O)C=C1CCC1(C)C2(C)CCC2(C)C(C(=O)CO)CCC21C` (stereo unspecified) gave YB-1 expression inactive.
`C[C@H]1CN([C@@H](C)CO)C(=O)Cc2cc(NC(=O)Nc3ccccc3)ccc2O[C@H]1CN(C)Cc1ccc(Cl)c(Cl)c1` gave YB-1 expression inactive, INS-1E ATP HTS inactive and T cruzi intra inactive.
C[C@H](CO)N1C[C@H](C)[C@H](CN(C)S(=O)(=O)c2ccc(Cl)cc2)Oc2c(NC(=O)c3nc4ccccc4s3)cccc2C1=O was read as YB-1 expression inactive, INS-1E ATP HTS inactive and T cruzi intra 71.1.
`C[C@@H]1CN([C@@H](C)CO)C(=O)c2cc(NS(=O)(=O)c3ccc(Cl)cc3)ccc2O[C@H]1CN(C)Cc1ccc(C(=O)Nc2ccccc2N)cc1` gave YB-1 expression inactive, INS-1E ATP HTS inactive and T cruzi intra inactive.
Screening CCOC(=O)N1CCc2c(sc3ncn(Cc4ccc(Cl)cc4)c(=O)c23)C1 returned YB-1 expression inactive.
For C[C@@H]1CN([C@@H](C)CO)C(=O)Cc2cc(NC(=O)Nc3cccc4ccccc34)ccc2O[C@@H]1CN(C)C(=O)Nc1ccc(C(F)(F)F)cc1 the results were YB-1 expression inactive, INS-1E ATP HTS inactive and T cruzi intra inactive.
For C[C@@H]1CN([C@@H](C)CO)C(=O)Cc2cc(NS(=O)(=O)c3ccc(Cl)cc3)ccc2O[C@@H]1CN(C)Cc1ccccc1 the results were YB-1 expression inactive, INS-1E ATP HTS inactive and T cruzi intra inactive.
Screening C[C@H](CO)N1C[C@H](C)[C@@H](CN(C)Cc2ccc3c(c2)OCO3)Oc2c(NS(=O)(=O)c3ccc(Cl)cc3)cccc2C1=O returned YB-1 expression inactive, INS-1E ATP HTS inactive and T cruzi intra 57.7.
`C[C@H](CO)N1C[C@H](C)[C@H](CN(C)S(=O)(=O)c2ccccc2)Oc2ccc(NS(=O)(=O)c3ccc(F)cc3)cc2C1=O` gave YB-1 expression inactive, INS-1E ATP HTS inactive and T cruzi intra 57.7.
`S=C1NCN(C2CCCCC2)CN1` gave YB-1 expression inactive.
C[C@@H]1CN([C@@H](C)CO)C(=O)c2cccc(NC(=O)c3nc4ccccc4s3)c2O[C@@H]1CN(C)S(=O)(=O)c1ccc(Cl)cc1 was read as YB-1 expression inactive, INS-1E ATP HTS inactive and T cruzi intra inactive.
Screening C[C@@H]1CCCCO[C@H](CN(C)Cc2ccc(Cl)c(Cl)c2)[C@@H](C)CN([C@H](C)CO)C(=O)c2cc(NC(=O)c3ccccc3)ccc2O1 returned YB-1 expression inactive, INS-1E ATP HTS inactive and T cruzi intra inactive.
C[C@H](CO)N1C[C@H](C)[C@@H](CN(C)Cc2ccc(C(=O)O)cc2)Oc2c(NC(=O)c3ccncc3)cccc2C1=O was read as YB-1 expression inactive, INS-1E ATP HTS inactive and T cruzi intra inactive.
COc1ccc(NC(=O)Nc2ccc3c(c2)CC(=O)N([C@@H](C)CO)C[C@@H](C)[C@@H](CN(C)Cc2ccc(C(=O)Nc4ccccc4N)cc2)O3)cc1 was read as YB-1 expression inactive, INS-1E ATP HTS inactive and T cruzi intra 60.1.
`Cc1noc(C)c1S(=O)(=O)Nc1ccc2c(c1)CC(=O)N([C@H](C)CO)C[C@@H](C)[C@@H](CN(C)Cc1ccc(Oc3ccccc3)cc1)O2` gave YB-1 expression inactive, INS-1E ATP HTS inactive and T cruzi intra 66.6.
For C[C@H]1CN([C@@H](C)CO)C(=O)Cc2cc(NC(=O)Cc3cn(C)c4ccccc34)ccc2O[C@H]1CN(C)S(=O)(=O)c1ccc(Cl)cc1 the results were YB-1 expression inactive, INS-1E ATP HTS inactive and T cruzi intra inactive.
`Cc1ccc(S(=O)(=O)Nc2ccc3c(c2)C(=O)N([C@H](C)CO)C[C@H](C)[C@@H](CN(C)Cc2ccc(Cl)c(Cl)c2)OCCCC[C@@H](C)O3)cc1` gave YB-1 expression inactive, INS-1E ATP HTS inactive and T cruzi intra inconclusive.
COc1cc2c(cc1OC)C(c1ccccc1NC(=O)c1cccc(Cl)c1)=NCC2 was read as YB-1 expression inactive.
Screening C=C1C(=O)O[C@@H]2/C=C(/CO)CC/C=C(/C)C[C@H](OC(=O)C(C)CO)[C@@H]12 (stereo partly specified) returned YB-1 expression inactive.
Screening Cc1cccc(CN(C)C[C@@H]2Oc3ncc(-c4ccccc4)cc3C(=O)N([C@H](C)CO)C[C@@H]2C)c1 returned YB-1 expression inactive and T cruzi intra inactive.
